Bioassay records (PubChem)
TNAP inh hi DEA – human TNAP enzyme inhibitors, primary screen, biochemical, luminescent, high phosphate acceptor level, uHTS; Alkaline phosphatase, tissue-nonspecific isozyme (Homo sapiens), P05186; purified TNAP, CDP-star luminescence, 1 M DEA; inhibition, % at 20 µM; 200,000 compounds, 0.03% hits; AID 1135, 2008;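 active means over 50% inhibition of tissue-nonspecific alkaline phosphatase at 20 µM in the single-dose screen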
PKD1 kinase inh – inhibitors of human PKD1 kinase, biochemical, fluorescence polarization; PKD1 kinase fluorescence polarization assay; inhibition, % (test concentration not listed); 200,000 compounds, 0.056% hits; AID 797, 2007; in the data active means inhibition above about 50%
Target sequence (Q15139 whole entry, looked up): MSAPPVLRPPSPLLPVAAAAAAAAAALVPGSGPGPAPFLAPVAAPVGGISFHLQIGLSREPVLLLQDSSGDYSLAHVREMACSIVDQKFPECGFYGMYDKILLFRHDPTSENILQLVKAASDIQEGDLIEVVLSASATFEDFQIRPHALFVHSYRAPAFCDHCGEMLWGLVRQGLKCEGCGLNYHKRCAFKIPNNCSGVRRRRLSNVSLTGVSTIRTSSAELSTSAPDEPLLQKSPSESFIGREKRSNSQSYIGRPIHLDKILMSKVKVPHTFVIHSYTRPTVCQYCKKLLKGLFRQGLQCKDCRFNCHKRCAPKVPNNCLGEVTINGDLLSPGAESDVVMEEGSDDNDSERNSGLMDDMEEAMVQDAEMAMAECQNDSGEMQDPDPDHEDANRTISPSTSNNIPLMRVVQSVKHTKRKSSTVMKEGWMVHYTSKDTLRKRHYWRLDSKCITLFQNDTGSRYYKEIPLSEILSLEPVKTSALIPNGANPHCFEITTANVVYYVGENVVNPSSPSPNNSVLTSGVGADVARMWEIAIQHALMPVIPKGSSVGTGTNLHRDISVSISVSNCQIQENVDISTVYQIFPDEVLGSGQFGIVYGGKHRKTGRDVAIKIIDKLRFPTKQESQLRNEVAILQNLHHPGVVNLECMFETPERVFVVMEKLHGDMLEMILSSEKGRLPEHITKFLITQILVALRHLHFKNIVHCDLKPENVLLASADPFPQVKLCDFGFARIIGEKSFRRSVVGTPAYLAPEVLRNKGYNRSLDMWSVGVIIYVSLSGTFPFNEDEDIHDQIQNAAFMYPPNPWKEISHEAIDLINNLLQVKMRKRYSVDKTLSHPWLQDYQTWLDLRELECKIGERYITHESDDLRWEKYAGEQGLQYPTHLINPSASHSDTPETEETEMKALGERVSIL
TNAP inh no acc – human TNAP enzyme inhibitors, primary screen, biochemical, luminescent, no phosphate acceptor, uHTS; 200,000 compounds, 0.26% hits; Alkaline phosphatase, tissue-nonspecific isozyme (Homo sapiens), P05186; purified TNAP, CDP-star luminescence, 30 min; AID 1012, 2008; inhibition, % at 20 µM;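 active means tissue-nonspecific alkaline phosphatase inhibition above about 50% at 20 µM in the single-dose screen, limit read from the data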
Arbovirus anti – antivirals against arbovirus infection, primary screen, cell-based, full library, 10K replicate subset. arbovirus infection cell-based antiviral screen. inhibition, % at 10 µM. 200,000 compounds, 0.37% hits. AID 1251, 2008; in the data active means inhibition above about 30%
TNAP act hi DEA – TNAP activators at high phosphate acceptor level, primary screen, biochemical, luminescence, uHTS; 200,000 tested, under 10 active; Alkaline phosphatase, tissue-nonspecific isozyme (Homo sapiens), P05186; activation factor at 20 µM; purified TNAP, CDP-star luminescence, 1 M DEA, 30 min; active compounds read high; 0 = EDTA background, 1 = DMSO-only activity;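 active means activation factor at least 2 at 20 µM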
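system = human TNAP | amount = enzyme diluted 1/800 final | reagent = 100 µM CDP-star substrate | signal = luminescent substrate turnover signal | dosing = one dose, 20 µM | benchmarks = EDTA negative control, DMSO positive control | measure = activation factor | timing = 30 min reaction, room temperature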
Large screens that a line does not name were inactive. A selection: hits, their analogues and other compounds. The true share with any hit is near 0.73%.

CC(C)(O)C#Cc1ccc(C(=O)NC(CCCNC(N)=O)C(=O)O)s1 (stereo unspecified)	none
Cc1ccc(NC(=O)CN(C)CC(=O)Nc2ccc(N3CCOCC3)cc2)c(C)c1	none
CSc1nc(-c2ccc(Cl)cc2Cl)[nH]c(=O)c1C#N	Arbovirus anti 42
O=C(O)c1ccccc1C(=O)N1N=C2/C(=C/c3cccc([N+](=O)[O-])c3)CCCC2C1c1cccc([N+](=O)[O-])c1 (stereo unspecified)	TNAP inh no acc 79
O=C(O)C1CCCCC1C(=O)Nc1nc(-c2ccc(Cl)s2)cs1 (stereo unspecified)	Arbovirus anti 38
O=c1oc(-c2cccs2)nc2scc(-c3cccs3)c12	Arbovirus anti 71
Cc1ccc(C)c(NC(=O)c2ccc(S(=O)(=O)C(F)F)cc2)c1	none
CCOC(=O)c1c(-c2ccc(C)o2)csc1NC(=S)NC(=O)c1ccccc1Br	Arbovirus anti 47
O=c1cc(-c2ccc(O)c(O)c2)oc2cc(O)c(C3OC(CO)C(O)C(O)C3O)c(O)c12 (stereo unspecified)	none
CN(CCOc1ccccc1)S(=O)(=O)c1ccc2oc3ccccc3c2c1	none
O=C(/C=C/c1ccc(O)c(O)c1)c1ccc(S(=O)(=O)N2CCCCCC2)cc1	TNAP inh no acc 57
COc1ccc(/C=N/NC(=O)c2cc(C34CC5CC(CC(C5)C3)C4)[nH]n2)cc1OC	TNAP inh no acc 86
CCN(Cc1ccccc1)c1ccc(N=Nc2nn(C)c(C)c2[N+](=O)[O-])cc1	none
Nc1nc(SCC(=O)Nc2ccc(S(N)(=O)=O)cc2)n[nH]1	TNAP inh no acc 64
Cc1nc2scc(-c3cccs3)c2c(=O)o1	none
C=CCOC(=O)C1=C[C@H](C2CCCCC2)[C@@H](CCCO)[C@H](OCC)O1	none
O=C(Nc1nc(-c2ccccc2)cs1)c1cccs1	Arbovirus anti 74
CN1C(=S)N(c2cccnc2)C(=O)/C1=C\c1ccc(N(C)C)cc1	TNAP inh no acc 52
CC(C)n1c(-c2ccccc2F)n[nH]c1=S	TNAP inh no acc 69
O=C1CC(c2ccc(F)cc2)Sc2nc(C34CC5CC(CC(C5)C3)C4)nn21 (stereo unspecified)	TNAP inh no acc 86
COc1ccc(/C=C/c2nc(-c3ccccc3O)n[nH]2)cc1OC	Arbovirus anti 30
CCOc1ccc2c(c1)c(N=O)c(O)n2C	none
Cc1cnc(C(=O)OCC(=O)NC(C)CCc2ccccc2)cn1 (stereo unspecified)	none
Fc1ccc(Oc2ncccn2)c(F)c1	none
COc1ccc(OC)c(/C=N/NC(=O)CCc2ccc(O)c(O)c2)c1	TNAP inh no acc 62
CCOC(=O)c1cnc(-c2ccccc2O)nc1Cl	none
CCOC(=O)C1=Nc2ccccc2C1=[N+]=[N-]	Arbovirus anti 45
CC(C)n1c(-c2ccc(C(C)(C)C)cc2)n[nH]c1=S	none
O=C(CSc1ncn[nH]1)Nc1nc(-c2ccccc2)ns1	TNAP inh no acc 76, Arbovirus anti 41
CN(CC(=O)Nc1ccc(N2CCOCC2)cc1)CC(=O)Nc1ccccc1C#N	TNAP inh no acc 50
N#Cc1c(SCc2ccccc2)sc(C(=O)c2ccccc2)c1N	none
Cc1cc2nnc(SCC(=O)N(C)C3CCS(=O)(=O)C3)n2c2ccccc12 (stereo unspecified)	none
Cc1ccc(C(=O)N2CCN(S(=O)(=O)c3ccc(C)c([N+](=O)[O-])c3)C2)cc1	none
CCSc1nnc(NC(=O)c2ccc(Br)s2)s1	Arbovirus anti 31
COc1ccc(CN(C(=O)c2cc3ccccc3oc2=O)C2CCCCC2)cc1OC	Arbovirus anti 103
Cc1ccc(NC(=O)COc2ccc(Br)cc2CO)cc1	Arbovirus anti 36
CC(C)Cn1c(N)c(C(=O)COC(=O)C2CC(=O)N(Cc3ccccc3Cl)C2)c(=O)n(C)c1=O (stereo unspecified)	none
COc1cc(OC)cc(C(=O)NNC(=S)Nc2ccc(S(N)(=O)=O)cc2)c1	none
COc1ccc(CCNC(=O)COC(=O)c2cc(OC)c(OC)cc2OC)cc1OC	none
Cc1ccc(NC(=O)CSc2ncnc3ccccc23)cc1S(=O)(=O)N1CCCCCC1	none
O=C(O)c1c(C(=O)N2N=C3/C(=C/c4ccccc4)CCCC3C2c2ccccc2)cccc1[N+](=O)[O-] (stereo unspecified)	none
O=C(Nc1nc(-c2ccc(Cl)s2)cs1)c1cccs1	none
O=c1c(Cc2c(F)cccc2Cl)c(O)ccn1CCc1ccccn1	none
COc1cccc(/C=N/NC(=O)c2cc(C34CC5CC(CC(C5)C3)C4)[nH]n2)c1	TNAP inh no acc 86
CCC(=O)c1ccc(OCC(=O)NC2(C#N)CCCCC2)cc1	none
O=c1cc(-c2ccc(O)c(O)c2)oc2c(C3O[C@H](CO)[C@@H](O)[C@H](O)[C@H]3O)c(O)cc(O)c12 (stereo partly specified)	TNAP inh no acc 53
CCN(CC)c1ccc(N=Nc2nn(C)c(C)c2[N+](=O)[O-])cc1	TNAP inh hi DEA 56
CN1C(=S)N(c2cccnc2)C(=O)/C1=C\c1ccc(C(C)(C)C)cc1	none
O=C(COc1ccc(Br)cc1CO)Nc1ccccc1	none
CCOC(=O)c1c(-c2ccc(C)o2)csc1NC(=S)NC(=O)c1cccs1	none
CCC(=O)Nc1nc(-c2ccccc2)ns1	none
O=C(Nc1cc(Cl)cc(Cl)c1)c1ccc(Cn2c(=O)[nH]c3ccsc3c2=O)cc1	none
COc1cccc(/C=N/NC(=O)c2cnccn2)c1	none
O=C(Nc1nc(-c2ccccc2)cs1)c1ccc(=O)[nH]c1	Arbovirus anti 38
COC(=O)c1ccc(S(=O)(=O)N2CCCCCC2)cc1	none
COC(=O)c1sccc1NC(=O)c1cc(-c2ccc(C)cc2C)nc2ccccc12	none
Cc1cc(C)cc(NC(=O)CN2CCN(CCN=CC3=C(O)CC(c4ccc(Cl)cc4)CC3=O)CC2)c1 (stereo unspecified)	none
O=C(Nc1nc2c(s1)CCCC2)c1ccc2ncsc2c1	none
Cc1cccc(NC(=O)CCSc2nnc(Cc3ccccc3)o2)c1	none
COc1ccc(OC)c(/C=N/NC(=O)CC(=O)NCc2ccccc2)c1	none
O=C(Nc1nc2c(s1)CCCC2)c1ccc(Br)s1	Arbovirus anti 38
O=C1CC(c2cccc([N+](=O)[O-])c2)c2ccc3ccccc3c2N1 (stereo unspecified)	Arbovirus anti 36
N#Cc1c(SCc2cccc(Cl)c2)sc(C(=O)c2ccccc2)c1N	Arbovirus anti 48
O=C(Nc1nc(-c2ccccc2)ns1)c1cccs1	Arbovirus anti 30
